For assay [1], the system named is PC-3M. As to the kind of experiment: Inhibition of human PC3M cell migration at 5 uM by wound-healing assay. Type of assay: functional, cell-based.
Assay [2] concerns PC-3M. As to the kind of experiment: Inhibition of cell proliferation in human PC3M cells at 5 uM after 40 hrs by MTT assay. It counts as functional, cell-based. The essentials:
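Antiproliferative (cytotoxicity) screen by the MTT method, with each compound tested at a single concentration of 5 µM.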
For orientation: Formazan colour is commonly taken as a measure of viable cells.

Calls of active or inactive are those of the source. The calls are words filed in the database; no cut-off is given here.

As for `COc1cc(OC)c2c(c1O)C(=O)C1=C(CO[C@@](C)(O)C1)C2=O`, the inhibition entry in the assay on PC-3M [1] and with PC-3M [2] was “inactive” throughout.
For `COc1cc(OC)c2c(c1)C(=O)C1=C(C2=O)C(OC)OC(C)=C1` (stereo not drawn), the inhibition entry in the assay on PC-3M [1] and in the assay with PC-3M [2] was “inactive” in each case.
Consider `COc1cc(OC)c2c(c1)C(=O)c1cc(C)ncc1C2=O`, for which the inhibition result in the assay with PC-3M [1] and with PC-3M [2] was “inactive” throughout.
With `COc1cc(OC)c2c(c1)[C@H](O)C1C[C@](C)(O)OCC1C2=O` (stereo partly drawn), the inhibition result in the assay with PC-3M [1] and in the assay on PC-3M [2] was “inactive” throughout.
Consider `COc1cc(O)cc2c1C(=O)C1=C(C[C@](C)(O)OC1)C2=O`, for which the inhibition result with PC-3M [1] and with PC-3M [2] was “inactive” throughout.
`COc1cc(OC)c2c(c1O)C(=O)c1cc(C)ncc1C2=O`: the inhibition result in the assay on PC-3M [1] and in the assay with PC-3M [2] was “inactive” each time.
With `COc1cc(O)c2c(c1)[C@H](O)C1C[C@](C)(O)OCC1C2=O` (stereo partly drawn), the inhibition entry with PC-3M [1] and in the assay with PC-3M [2] was “inactive” throughout.
In the case of `COc1cc(OC)c2c(c1)C(=O)C1=C(CO[C@@](C)(O)C1)C2=O`, the inhibition result with PC-3M [1] and in the assay with PC-3M [2] was “inactive” throughout.
With `COc1cc2c(c(OC)c1O)C(=O)C1=C(C[C@](C)(O)OC1)C2=O`, the inhibition entry in the assay with PC-3M [1] and with PC-3M [2] was “inactive” each time.
